Screening data (PubChem BioAssay)
PfGluPho inh: PfG6PD enzyme inhibitors, primary screen, biochemical, fluorescence intensity, uHTS | glucose-6-phosphate dehydrogenase-6-phosphogluconolactonase (Plasmodium falciparum 3D7) | PfGluPho enzyme, NADPH resazurin-diaphorase fluorescence | inhibition, % at 20 µM | 350,000 tested, 0.78% active | AID 504690, 2011;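 active = inhibition reaching at least a set limit at 20 µM in the primary screen, cut at about 59% in these data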;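 note: 0% = DMSO wells with substrate and 100% = DMSO wells lacking glucose-6-phosphate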
HKDC1 inhibitor: HKDC1 hexokinase inhibitors, primary screen, biochemical, fluorescence, uHTS; Q2TB90; recombinant HKDC1, G6PDH/diaphorase resazurin coupled fluorescence; inhibition, % at 20 µM; 340,000 tested, 0.16% active;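 active = inhibition above about 35% when tested at 20 µM, limit read from the data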;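 note: plate controls were DMSO wells with enzyme for no effect and DMSO wells lacking enzyme for full effect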
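Assay system: recombinant HKDC1 hexokinase; detection: coupled resazurin fluorescence, excitation 525 nm, emission 613 nm; benchmarks: DMSO-plus-enzyme-mix negative control, buffer-substituted positive control; compound dosing: single 20 µM dose; schedule: 90 min at room temperature in dark; also added: glucose plus 1 mM ATP as hexokinase substrates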
Cardio protect: cardioprotection against H2O2-induced cell death, primary screen, uHTS, H9c2 cells, ATPLite luminescence; H9c2 cardiomyocytes, H2O2 injury protection, 2 h; protection from H2O2 cell death, % at 20 µM; 360,000 tested, 0.63% active;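 active = compounds giving at least 50% protection of heart cells from peroxide-induced death in the single-dose screen, raw or plate-pattern-corrected value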;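 note: 0% = DMSO wells with peroxide and 100% = DMSO wells without peroxide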
Beta2AR agonist: beta2AR agonists driving receptor internalization, primary screen, cell-based, FAP fluorogen, flow cytometry | Am2.2-beta2AR cells | response, % (concentration not given with the values) | Beta-2 adrenergic receptor (Homo sapiens), P07550 | 340,000 tested, 0.43% active;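 active = response above a set limit, near 3 SD of response in nonfluorescent compounds, cut at about 42% in these data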
Target sequence (P07550 whole entry, looked up): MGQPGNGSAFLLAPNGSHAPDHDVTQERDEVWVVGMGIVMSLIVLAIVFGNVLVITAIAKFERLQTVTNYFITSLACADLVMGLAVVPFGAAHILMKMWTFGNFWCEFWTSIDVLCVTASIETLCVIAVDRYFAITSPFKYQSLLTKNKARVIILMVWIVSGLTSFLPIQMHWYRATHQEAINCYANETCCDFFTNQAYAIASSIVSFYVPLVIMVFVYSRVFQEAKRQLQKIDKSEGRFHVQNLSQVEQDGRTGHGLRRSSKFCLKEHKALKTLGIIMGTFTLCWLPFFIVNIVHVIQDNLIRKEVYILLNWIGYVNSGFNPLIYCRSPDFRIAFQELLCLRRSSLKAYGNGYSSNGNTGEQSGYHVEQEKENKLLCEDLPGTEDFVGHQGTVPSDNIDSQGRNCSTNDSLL
aDG glyco act: activators of alpha-DG glycosylation, primary screen, uHTS, Pro5-aDG cells, AlphaScreen | AID 624168, 2012 | 360,000 tested, 0.22% active | activation, % at 10 µM | alpha-DG glycosylation AlphaScreen (IIH6); 0% Pro5, 100% B10-LARGE cell signal;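 active = activation of at least 8% versus controls, or a plate z-score of at least 8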;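 note: Pro5 are CHO cells carrying HIG-tagged alpha-DG that lacks glycosylation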
UCH37 DUB inh: inhibitors of human UCH37 deubiquitinase, primary screen, biochemical, Ub-AMC cleavage, fluorescence | purified proteasome/UCH37 | inhibition, % (no concentration beside the values) | Ubiquitin carboxyl-terminal hydrolase isozyme L5 (Homo sapiens), Q9Y5K5 | 330,000 tested, 0.33% active;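 active = mean inhibition over replicate wells above about 20%, limit read from the data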;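 note: 0% = compound-free wells with enzyme and 100% = wells lacking proteasome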
Target sequence (Q9Y5K5 whole entry, looked up): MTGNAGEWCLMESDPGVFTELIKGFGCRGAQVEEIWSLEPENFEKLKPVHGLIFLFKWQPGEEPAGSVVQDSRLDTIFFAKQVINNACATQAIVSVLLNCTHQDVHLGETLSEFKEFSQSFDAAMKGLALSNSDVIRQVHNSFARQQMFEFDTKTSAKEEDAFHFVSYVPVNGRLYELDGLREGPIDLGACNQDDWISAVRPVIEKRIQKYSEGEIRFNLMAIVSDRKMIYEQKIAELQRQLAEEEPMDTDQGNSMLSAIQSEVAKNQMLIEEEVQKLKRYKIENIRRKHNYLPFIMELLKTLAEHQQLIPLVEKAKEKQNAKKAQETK
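assay system = human UCH37 enzyme supplied as purified proteasome complex | amount = proteasome at 0.15 nM in the dispensed enzyme solution | schedule = 30 min compound-proteasome preincubation then 25 min substrate reaction, room temperature | measured by = fluorescence, ex 355 nm, em 460 nm | benchmarks = no-proteasome wells (full inhibition) and compound-free wells (no inhibition)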
The depositor's hits bear a star; i = inactive; · = no result shown. Most compounds without a hit are left out; they make up all but 2.1% or so of the library.

SMILES	PfGluPho inh	HKDC1 inhibitor	Cardio protect	Beta2AR agonist	aDG glyco act	UCH37 DUB inh
Cc1cccc(N=Cc2cc(Br)cc(Cl)c2O)c1	8.6	15.4	53.7*	2.6	0.0	6.6
O=S(=O)(c1ccc(Cl)c(NC(=S)NN=Cc2c(F)cccc2F)c1)N1CCOCC1	·	·	·	·	·	2.4
O=[N+]([O-])c1cc([N+](=O)[O-])c2cccnc2c1Oc1ccccc1O	-4.0	0.6	30.9	50.8*	0.5	9.0
Cc1cc(C=Nn2cnnc2)c(C)n1-c1ccc2c(c1)OCO2	·	·	·	·	·	6.4
CCCc1nc2c(s1)CCc1onc(-c3cccc([N+](=O)[O-])c3)c1-2	3.8	0.1	1.5	2.2	-0.3	31.7*
COc1cccc2c(SCC(=O)N/N=C/c3ccc(O)cc3O)cc(C)nc12	-28.8	-24.7	81.1*	1.3	-0.2	·
CC1=C(C)C(=NOC(=O)c2cccc([N+](=O)[O-])c2)C=CC1=O	·	·	·	·	·	2.5
COc1cccc(-c2nnc3sc(-c4ccco4)nn23)c1	-14.6	-1.9	17.4	-3.9	-0.2	-0.9
O=C(CSc1cccc2cccnc12)NN=Cc1ccc(O)cc1	·	·	·	·	·	-5.0
CC1(C)CC(=O)C(C(C2=C(O)CC(C)(C)CC2=O)c2cccs2)C(=O)C1 (stereo not given)	9.7	-3.0	2.9	68.2*	0.3	-1.4
Cc1cc(C)c2cc3c(N)c(C(=O)N4CCc5ccccc5C4)sc3nc2c1	16.3	0.8	49.2*	-8.2	-0.2	-12.1
Cc1cccc(NC2=CC(=NS(=O)(=O)c3cccs3)c3ccccc3C2=O)c1	·	·	·	·	·	50.2*
CC(=O)Nc1ccc(NC(=NS(=O)(=O)c2ccccc2)c2ccccc2)cc1	·	·	·	·	·	-0.1
CCOc1cc(C=NNC(=O)c2ccc(NC(=O)C(C)(C)C)cc2)ccc1OC(=O)c1ccc(OC)cc1	·	·	·	·	·	3.2
C=CCOc1c(Br)cc(CNc2ccc(NC(=O)C(C)C)c(OC)c2)cc1OCC	60.0*	5.4	-12.0	13.3	0.5	5.2
Cc1ccc(C=NNC(=O)CN2CCN(S(=O)(=O)c3ccc(Br)cc3)CC2)s1	·	·	·	·	·	5.0
O=S1(=O)CCC(N=Cc2cc(Br)ccc2O)C1 (stereo not given)	-0.3	6.8	69.8*	20.1	-0.2	0.7
CN(C)CCNC(=O)c1ccc(Sc2ccc(Br)cc2)c([N+](=O)[O-])c1	5.5	-1.3	9.8	13.3	3.6*	8.7
C/C=C/C=NNc1nc(C)cc(=O)[nH]1	·	·	·	·	·	1.1
COc1ccc(-c2nn3c(-c4ccco4)nnc3s2)cc1OC	-9.6	7.8	77.1*	-9.8	0.0	1.2
CCOCCN1CCN(c2c(CC)c(C)nc3cc(-c4cc(OC)cc(OC)c4)nn23)CC1	24.9	6.4	73.3*	-0.1	-0.6	-6.8
CCOc1cc(C=NNC(=O)c2cccnc2)ccc1O	·	·	·	·	·	9.2
CCOc1ccc(C(=O)Nc2nnc(NC(=S)Nc3ccccc3)s2)cc1	6.3	-8.0	-25.7	102.8*	1.4	·
O=C(O)CN1C(=O)/C(=C\c2cc(Br)ccc2OCc2ccc([N+](=O)[O-])cc2)SC1=S	-35.5	24.6	2.4	-7.0	0.2	20.4*
CCc1ccc(NC(=O)c2nc(S(=O)(=O)Cc3ccccc3)ncc2Cl)cc1	·	·	-16.4	52.2*	-0.5	·
SMILES	PfGluPho inh	HKDC1 inhibitor	Cardio protect	Beta2AR agonist	aDG glyco act	UCH37 DUB inh
CC1CN(c2nn3c(=O)c4ccccc4nc3c3ccccc23)CC(C)O1 (stereo not given)	6.0	-1.0	65.2*	5.3	-0.1	-3.8
CNC(=O)N(O)C1N(N=Cc2c(F)cccc2Cl)C(=S)SC1(C)C (stereo not given)	·	·	·	·	·	5.5
S=c1nc2ccccc2c2nc(-c3ccccc3Cl)[nH]n12	7.9	-12.3	1.4	0.7	0.0	·
CC(C)C(C(=O)O)N1C(=O)/C(=C/c2cccn2C)SC1=S (stereo not given)	-8.4	9.4	3.4	10.3	-0.2	24.9*
N=c1sccn1CC(=O)Nc1cccc2ccccc12	-8.1	-1.6	13.6	0.2	0.7	20.3*
C/C=C(\C)C(=O)OC1[C@H](OC(C)=O)C2(CO)C(CC1(C)C)C1=CCC3C4(C)CCC(O[C@@H]5O[C@H](C(=O)O)[C@@H](O[C@@H]6O[C@H](CO)[C@@H](O)[C@H](O)[C@H]6O)[C@H](O)[C@H]5O[C@H]5O[C@H](CO)[C@@H](O)[C@H](O)[C@H]5O)[C@](C)(CO)C4CCC3(C)[C@]1(C)C[C@H]2O (stereo not given in full)	-5.9	-4.3	-17.6	60.6*	-0.4	·
Cc1cc(C)n(CCC(=O)NN=Cc2ccc(O)cc2)n1	·	·	·	·	·	1.8
CCCNC(=O)c1ccc(N2CCC3(CC2)CC(c2ccccc2)=NO3)c(NC(=O)c2ccco2)c1	2.2	1.6	89.8*	0.7	-0.5	-0.1
COc1cccc(/C=N/NC(=O)C(=O)NCc2cccnc2)c1O	-27.9	-15.8	79.4*	-0.4	0.1	·
Cc1ccc([C@@H]2[C@@H]3C(=O)N(C)C(=O)[C@@H]3[C@]3(C)C(=O)N(Cc4ccccc4)CC(=O)N23)o1	2.3	-0.8	4.4	1.4	0.0	24.9*
Cc1ccc(NC(=O)CCCc2nc3ccccc3c(=O)[nH]2)c(Cl)c1	17.2	-1.3	63.3*	-5.5	-0.1	3.4
c1coc(-c2nnc3sc(-c4cccs4)nn23)c1	3.9	8.0	53.1*	-2.9	-0.2	6.7
Cc1nnc(NC(=O)c2cccc(S(=O)(=O)N3CCc4ccccc43)c2)s1	-34.9	9.4	-2.4	3.0	-0.2	27.5*
CCOC(=O)C(Cc1ccc(NC(=O)/C(=C/c2ccc(OC(C)=O)cc2)NC(C)=O)cc1)N1C(=O)c2ccccc2C1=O (stereo not given)	-5.2	-4.0	59.4*	12.3	-0.1	1.1
CC(OC(=O)CCc1nc2ccccc2c(=O)[nH]1)C(=O)Nc1ccc2c(c1)OCO2 (stereo not given)	4.2	-5.8	50.4*	6.2	0.0	1.5
O=C(NN=Cc1ccc(-c2ccc(S(=O)(=O)Nc3ncccn3)cc2)o1)c1cc2ccccc2cc1O	·	·	·	·	·	-5.4
COC(=O)NN=Cc1cc(OC)c(O)c([N+](=O)[O-])c1	·	·	·	·	·	14.1
O=C(O)CCC(=O)N1CCN(Cc2ccc3c(c2)OCO3)CC1	-2.7	-5.2	4.0	-0.3	0.1	·
O=[N+]([O-])c1ccc(C=NNc2nc3ccccc3o2)cc1	·	·	·	·	·	0.2
Cc1oc(C=NNS(=O)(=O)c2ccccc2)cc1Br	·	·	·	·	·	5.9
COC(=O)c1cc(OC)c(OC)cc1NC(=O)Nc1ccc(OC)cc1	4.4	-1.4	5.7	4.5	-0.2	-14.2
Cc1[nH]n(-c2ccccc2)c(=O)c1C=Nc1ccc(S(=O)(=O)N=C(N)N)cc1	-4.1	9.9	-8.1	-14.1	0.0	10.2
O=[N+]([O-])c1cc(CN2CCN(c3ccccc3)CC2)c(O)c2ncccc12	2.3	17.5	24.3	43.7*	1.0	11.2
CN(C)Cc1c(C(=O)NN=C/C=C/c2ccccc2)nnn1-c1nonc1N	·	·	·	·	·	9.1
